The results in this text go back to ChEMBL document CHEMBL3797173, “Synthesis, anticancer activity, and SAR analyses of compounds containing the 5:7-fused 4,6,8-triaminoimidazo[4,5-e][1,3]diazepine ring system” (Bioorg Med Chem, 2016).

The IC50 is the concentration at which inhibition is half-maximal.

For one experiment, the system named is A549. Briefly: Anticancer activity against human A549 cells incubated for 72 hrs by WST1 assay. The experiment is classed as functional, cell-based. The gist of the method: (§1)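 Cells (0.5–1.7x10³ per well) seeded in RPMI + 10% FBS the day before dosing. Endpoint: WST-1 reagent added, 4 h further incubation at 37 °C, 5% CO₂, then absorbance read at 450–690 nm. IC50 derived from these readouts.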

Experiment [1] is described as follows: Anticancer activity against human H460 cells incubated for 72 hrs by WST1 assay. The experiment is classed as functional, cell-based, NCI-H460. In outline: as §1
In general terms: Tetrazolium dyes change colour on reduction, which living cells bring about.

The subject of the next experiment is MCF7. Kind of experiment: Anticancer activity against human MCF7 cells incubated for 72 hrs by WST1 assay. The experiment is classed as functional, cell-based. In outline:
as §1

The nature of experiment [2]: Anticancer activity against human OVCAR3 cells incubated for 72 hrs by WST1 assay. The experiment is classed as functional, cell-based, OVCAR-3. In outline:
as §1

Experiment [3] is described as follows: Anticancer activity against human PC3 cells incubated for 72 hrs by WST1 assay. The experiment is classed as functional, cell-based, PC-3. The gist of the method:
as §1

The test system of a further experiment is MDA-MB-231. Briefly: Anticancer activity against human MDA-MB-231 cells incubated for 72 hrs by WST1 assay. In kind it is functional, cell-based. In outline:
as §1

The mark [4] stands for this setting: Homo sapiens, A549, 72 h, read-out: IC50.
[5] abbreviates: Homo sapiens, NCI-H460, 72 h, read-out: IC50.
Setting [6] is: Homo sapiens, MCF7, 72 h, read-out: IC50.
Where [7] appears, read: Homo sapiens, OVCAR-3, 72 h, read-out: IC50.
Setting [8] is: Homo sapiens, PC-3, 72 h, read-out: IC50.
[9] abbreviates: Homo sapiens, MDA-MB-231, 72 h, read-out: IC50.

On to `CCCCCCCCCCCCCC/N=c1\nc(N)c2ncn(Cc3ccccc3)c2c(N)n1`, for which the IC50 is 4.25 µM in the experiment on A549 (setting [4]); 6.75 µM in experiment [1] (setting [5]); 4.1 µM in the experiment on MCF7 (setting [6]); 5.5 µM in experiment [2] (setting [7]); 4.2 µM in experiment [3] (setting [8]); 5.85 µM with MDA-MB-231 (setting [9]).

For the molecule `CC/N=c1\nc(N)c2nc[nH]c2c(N)n1`, the IC50 is 38 µM with A549 (setting [4]); 22 µM in experiment [1] (setting [5]); > 100 µM in the experiment with MCF7 (setting [6]); “Not Active” in experiment [2] (ovcar-3); > 100 µM in experiment [3] (setting [8]); “Not Active” with MDA-MB-231 (mda-mb-231).

As to `CCCCCCCC/N=c1\nc(N)c2ncn(Cc3ccccc3)c2c(N)n1`, the IC50 came to 3.83 µM in the experiment with A549 (setting [4]); 7.45 µM in experiment [1] (setting [5]); 4.55 µM in the experiment with MCF7 (setting [6]); 4.98 µM in experiment [2] (setting [7]); 5.93 µM in experiment [3] (setting [8]); 4.75 µM in the experiment on MDA-MB-231 (setting [9]).

For the molecule `CCCCCCCC/N=c1\nc(N)c2ncn(Cc3ccc(OC)cc3)c2c(N)n1`, the IC50 in the experiment with A549 (setting [4]) stood at 5.7 µM; in experiment [1] (setting [5]), 4.2 µM; in the experiment with MCF7 (setting [6]), 3.8 µM; in experiment [2] (setting [7]), 3.75 µM; in experiment [3] (setting [8]), 5.9 µM; in the experiment on MDA-MB-231 (setting [9]), 2.55 µM.

For the molecule `CCCCCCCCCCCCCCCCCC/N=c1\nc(N)c2ncn(Cc3ccccc3)c2c(N)n1`, the IC50 was 5.3 µM in the experiment on A549 (setting [4]); 5.4 µM in experiment [1] (setting [5]); 8.3 µM in the experiment with MCF7 (setting [6]); 4.95 µM in experiment [2] (setting [7]); 5.45 µM in experiment [3] (setting [8]); 5.4 µM with MDA-MB-231 (setting [9]).

In the case of `Nc1n/c(=N\CCCCc2ccccc2)nc(N)c2c1ncn2Cc1ccccc1`, the IC50 in the experiment on A549 (setting [4]) was 15.3 µM; in experiment [1] (setting [5]), 18.8 µM; in the experiment on MCF7 (setting [6]), 8.8 µM; in experiment [2] (setting [7]) it was 37.3 µM; in experiment [3] (setting [8]) it was > 75 µM; in the experiment on MDA-MB-231 (setting [9]), 16.6 µM.

With `CCCCCCCCCCCCCCCCCC/N=c1\nc(N)c2nc[nH]c2c(N)n1`, the IC50 in the experiment on A549 (setting [4]) is 1.85 µM; in experiment [1] (setting [5]) it was 1.75 µM; in the experiment with MCF7 (setting [6]), 3.53 µM; in experiment [2] (setting [7]) it was 3.1 µM; in experiment [3] (setting [8]), 2.61 µM; with MDA-MB-231 (setting [9]) it was 1.43 µM.

`CCCCCCCCCC/N=c1\nc(N)c2ncn(Cc3ccccc3)c2c(N)n1`: the IC50 in the experiment on A549 (setting [4]) amounted to 1.8 µM; in experiment [1] (setting [5]), 3.2 µM; in the experiment with MCF7 (setting [6]), 1.4 µM; in experiment [2] (setting [7]), 3.95 µM; in experiment [3] (setting [8]) it was 5.15 µM; with MDA-MB-231 (setting [9]), 2.05 µM.

For `CCCCCCCC/N=c1\nc(N)c2ncn(Cc3ccc(F)cc3)c2c(N)n1`, the IC50 came out at 5.9 µM with A549 (setting [4]); 4.7 µM in experiment [1] (setting [5]); 3 µM in the experiment on MCF7 (setting [6]); 4.3 µM in experiment [2] (setting [7]); 3.8 µM in experiment [3] (setting [8]); 3.6 µM with MDA-MB-231 (setting [9]).

As for `Nc1n/c(=N\CCc2ccccc2)nc(N)c2c1ncn2Cc1ccccc1`, the IC50 amounted to 20.4 µM in the experiment on A549 (setting [4]); 36.6 µM in experiment [1] (setting [5]); 10.4 µM in the experiment on MCF7 (setting [6]); 31.7 µM in experiment [2] (setting [7]); 13.1 µM in experiment [3] (setting [8]); 17.9 µM in the experiment with MDA-MB-231 (setting [9]).

For the molecule `CCCCCCCC/N=c1\nc(N)c2nc[nH]c2c(N)n1`, the IC50 entry (in the experiment with A549 (a549); in experiment [1] (nci-h460); in the experiment with MCF7 (mcf7); in experiment [2] (ovcar-3); in experiment [3] (pc-3); with MDA-MB-231 (mda-mb-231)) was “Not Active” throughout.
